Screens from PubChem BioAssay.
Hits are enriched below; roughly 2.3% of the tested compounds scored in any of these assays.
MEKK2 WT-MEK5 – modulators of MEK5 binding to wildtype MEKK2, primary screen, biochemical, multiplex bead flow cytometry, Alexa488-MEK5. Mitogen-activated protein kinase kinase kinase 2 (Homo sapiens), Q9Y2U5. Alexa488-MEK5 binding to MEKK2 WT; actives lie on both sides. actives 1.1% (n = 290,000). binding response (% of control), % at 10 µM; in the data active means binding response below about 67% or above about 130%
MEKK2mut PB1 HTS – MEK5 binding signal on mutant MEKK2 PB1, primary screen, biochemical, multiplex bead flow cytometry, Alexa488-MEK5 | Alexa488-MEK5 binding to MEKK2 mutant | percent response, % at 10 µM | actives 0.35% (n = 290,000) | AID 1530, 2009; in the data active means percent response above about 24%, passing the limit was not always enough
ABCB1 inh – ABCB1 efflux pump inhibitors, primary screen, cell-based, multiplex, flow cytometry, ABCG2 counter-screen; CCRF-Adr cells, JC-1 efflux; inhibition, % at 6.6 µM; actives 0.067% (n = 190,000); AID 1326, 2008; in the data active means inhibition above about 40%;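 further: 0% = vehicle and 100% = reference inhibitor; higher value means more JC-1 retained so stronger ABCB1 efflux block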
Target sequence (P08183 whole entry, looked up): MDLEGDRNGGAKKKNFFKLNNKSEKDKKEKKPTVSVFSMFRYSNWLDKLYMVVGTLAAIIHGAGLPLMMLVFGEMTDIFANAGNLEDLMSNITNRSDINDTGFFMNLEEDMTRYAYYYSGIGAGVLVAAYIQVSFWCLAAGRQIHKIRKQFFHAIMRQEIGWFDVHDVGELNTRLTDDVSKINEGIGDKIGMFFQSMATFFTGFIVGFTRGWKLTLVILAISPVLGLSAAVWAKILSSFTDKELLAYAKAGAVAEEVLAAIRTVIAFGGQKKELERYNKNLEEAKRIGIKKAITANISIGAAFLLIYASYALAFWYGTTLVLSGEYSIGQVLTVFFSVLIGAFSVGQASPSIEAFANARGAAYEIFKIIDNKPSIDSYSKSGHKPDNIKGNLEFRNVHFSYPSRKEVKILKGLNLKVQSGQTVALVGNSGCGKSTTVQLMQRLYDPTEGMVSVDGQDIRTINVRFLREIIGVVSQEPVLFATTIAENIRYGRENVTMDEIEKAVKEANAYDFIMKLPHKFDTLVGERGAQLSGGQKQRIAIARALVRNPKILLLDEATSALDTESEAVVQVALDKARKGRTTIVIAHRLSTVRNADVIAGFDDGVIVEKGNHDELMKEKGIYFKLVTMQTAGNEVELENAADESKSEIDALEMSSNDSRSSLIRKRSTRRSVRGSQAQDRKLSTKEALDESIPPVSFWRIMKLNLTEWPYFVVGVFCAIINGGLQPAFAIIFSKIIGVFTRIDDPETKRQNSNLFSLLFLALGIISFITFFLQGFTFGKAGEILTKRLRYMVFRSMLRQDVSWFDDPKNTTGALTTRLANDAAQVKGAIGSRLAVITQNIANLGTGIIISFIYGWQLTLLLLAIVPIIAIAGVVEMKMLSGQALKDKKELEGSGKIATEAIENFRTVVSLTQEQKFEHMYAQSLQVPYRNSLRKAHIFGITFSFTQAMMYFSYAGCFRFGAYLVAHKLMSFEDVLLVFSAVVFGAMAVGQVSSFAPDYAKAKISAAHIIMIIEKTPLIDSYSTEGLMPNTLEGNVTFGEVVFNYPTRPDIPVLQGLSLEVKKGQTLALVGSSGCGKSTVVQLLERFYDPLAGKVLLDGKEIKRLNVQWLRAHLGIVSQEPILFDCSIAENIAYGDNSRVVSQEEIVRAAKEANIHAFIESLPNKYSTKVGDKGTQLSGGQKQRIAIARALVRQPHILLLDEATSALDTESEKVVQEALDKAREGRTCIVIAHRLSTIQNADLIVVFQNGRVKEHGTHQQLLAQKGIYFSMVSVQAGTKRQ
ABCG2 inh – ABCG2 efflux pump inhibitors, primary screen, multiplex with ABCB1, IgMXP3 cells, flow cytometry; Broad substrate specificity ATP-binding cassette transporter ABCG2 (Homo sapiens), Q9UNQ0; JC-1 efflux; inhibition, % at 6.6 µM; actives 0.1% (n = 190,000);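 active means inhibition above 80%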;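 further: 0% = DMSO and 100% = nicardipine control wells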
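material = IgMXP3 (ABCG2) plus far-red-tagged CCRF-Adr (ABCB1) cells | amount = 3 million cells/mL, equal mix of both lines | also added = JC-1 transporter substrate | dosing = one concentration, 6.6 µM final | schedule = 10 min at 25 °C | measured by = flow cytometric JC-1 green MFI at 530 nm | read-out basis = percent efflux inhibition, scaled nicardipine 100% to DMSO 0%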
MEKK3 PB1 HTS – modulators of MEKK3-MEK5 PB1 binding, primary screen, biochemical, wildtype MEKK3, multiplex bead flow cytometry, Alexa488-MEK5; bead-based flow cytometry, Alexa488-MEK5 binding to MEKK3; actives lie on both sides; 0 = blocked by unlabeled MEK5, 100 = vehicle; binding response (% of control), % at 10 µM; actives 1.4% (n = 290,000);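 active means binding response more than 3 SD above or below the average of its plate-row segment, actives on both sides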;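 further: Alexa488 bead fluorescence after subtracting the streptavidin-only scavenger bead signal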
MEKK2wt confirm – modulators of MEK5 binding to wildtype MEKK2, confirmation, biochemical, single concentration, multiplex bead flow cytometry; shares compounds with MEKK3 PB1 HTS; Alexa488-MEK5 binding to MEKK2 WT; actives lie on both sides; binding response (% of control), % at 10 µM; actives 2.4% (n = 5,900); in the data active means binding response below about 16% or above about 210%; inactive means in between
MEKK2mut-MEK5 – mutant MEKK2 PB1-MEK5 binding signal retest – biochemical, single concentration, multiplex bead flow cytometry, confirmation; shares compounds with MEKK3 PB1 HTS; Alexa488-MEK5 binding to MEKK2 mutant; percent response, % at 10 µM; actives 2% (n = 5,900); in the data active means percent response mostly above about 71%, no sharp cut-off; inactive means mostly below about 38%;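 further: higher means compound restores mutant binding toward wildtype level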
MEKK3 confirm – MEKK3 wild-type PB1 binding to MEK5, inhibitors, confirmation, biochemical, bead multiplex flow cytometry, single concentration, wildtype; actives 1.8% (n = 5,900); shares compounds with MEKK3 PB1 HTS; Alexa488-MEK5 binding to MEKK3; active compounds read low; binding response (% of control), % at 10 µM;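 active means binding response below 72% of control, or above a set upper limit, though filed actives all read lower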;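 further: 100% = DMSO only wells and 0% = binding blocked by excess unlabeled MEK5; lower values mean stronger disruption of MEK5 binding to MEKK3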
* = called active by the depositor; / = no result given; [ ] = remark or other dose.

SMILES	MEKK2 WT-MEK5	MEKK2mut PB1 HTS	ABCB1 inh	ABCG2 inh	MEKK3 PB1 HTS	MEKK2wt confirm	MEKK2mut-MEK5	MEKK3 confirm
O=[N+]([O-])c1ccc(CSc2nnc(SCc3ccccc3)s2)cc1	91	-2	1	13	60*[inhibitor]	100	0	108
COc1ccc(C(CCNCc2ccc(N(C)C)cc2)c2ccccc2OC)cc1 (configuration not stated)	148*	22	/	/	108	142	18	105
COc1ccccc1CNC(=O)c1ccc2nc3[nH]c4ccccc4c3nc2c1	85	-6	0	-4	94	/	/	/
CCNC(=S)N(CCc1c(C)[nH]c2ccc(Cl)cc12)Cc1cccnc1	127	29*	/	/	106	118	10	104
CS(=O)(=O)N1CCc2ccc(NC(=O)C3CCCO3)cc2C1 (configuration not stated)	111	8	/	/	106	/	/	/
O=C1CC(c2ccccc2)CN1C(=O)c1cccnc1 (configuration not stated)	124	6	1	4	141*	102	0	99
COc1ccc(N2C(=O)NC(NS(=O)(=O)c3ccc(NC(C)=O)cc3)(C(F)(F)F)C2=O)cc1 (configuration not stated)	104	7	/	/	101	/	/	/
O=C(C1CCN(S(=O)(=O)c2ccccc2)CC1)N1CCCCCC1	102	-3	/	/	97	/	/	/
CCOc1ccc2nc(N(CCCN(C)C)C(=O)c3ccc(S(=O)(=O)N4CCc5ccccc5C4)cc3)sc2c1	168*	20	/	/	103	176	39	102
COC(=O)CN1C(=O)N/C(=C/c2ccccc2OC)C1=O	116	1	0	0	131*	104	0	108
Cc1ccc2nc(Cl)c3cc(C(=O)NCCCN4CCCC4)sc3c2c1	162*	3	0	2	109	174	46	114
O=[N+]([O-])c1cc(C(F)(F)F)ccc1NCCNC(=S)Nc1ccc(Cl)cc1	139*	19	0	3	107	131	20	108
COc1ccc(CCN2C(=O)c3ccccc3NC2c2cc(Cl)c(O)c(OC)c2)cc1 (configuration not stated)	97	-6	/	/	100	/	/	/
CCC(=O)Nc1nnc(SCc2ccc(F)cc2)s1	3.0*[inhibitor]	2	0	2	2.0*[inhibitor]	102	2	110
CCN1CCN(CCCNC(=O)C2CCN(c3nnc(-n4cccc4)s3)CC2)CC1	117	10	/	/	103	/	/	/
CCOC(=O)NCc1ccc2[nH]c(C)cc2c1	87	1	/	/	92	/	/	/
Cc1ccc2c(c1)S/C(=C/c1ccc[n+](C)c1)N2CCO	106	3	0	-1	103	/	/	/
COC(=O)C1CCC(C)(C(=O)Nc2ccccc2)C1(C)C (configuration not stated)	3.0*[inhibitor]	-20	1	1	3.0*[inhibitor]	102	3	100
O=C(NC(=S)Nc1ccc(CN2CCOCC2)cc1)c1cccc([N+](=O)[O-])c1	105	-1	0	8	145*	106	2	105
Cc1ccc(-n2c([S-])c(C(=O)Nc3ccc(OC(F)F)cc3)[n+]3ccc(C(=O)NCCO)cc23)cc1C	63*[inhibitor]	-10	-1	-5	86	84	-9	99
Cc1ccc(C(=O)NCCCNC(=O)COc2ccc(Cl)cc2)cn1	96	2	/	/	100	/	/	/
C=CCN1c2ccccc2[C@]23C[C@@H](C(=O)OC)N(C(=O)c4cc(C)oc4C)C2=NC(C(=O)OC)=C(C(=O)OC)[C@H]13	147*	2	/	/	127	94	-4	93
CC(=O)c1oc2ccccc2c1NC(=O)CN1CCCCC1	3.0*[inhibitor]	-2	0	2	4.0*[inhibitor]	105	6	105
CCN(CC)CCNC(=O)CCc1c(C)nc2c(c(C)nn2-c2ccc(C)cc2)c1C	111	1	/	/	99	/	/	/
CCCCCOc1ccc(C(=O)CCC(=O)N2CCCC2)cc1	101	-6	/	/	104	/	/	/
SMILES	MEKK2 WT-MEK5	MEKK2mut PB1 HTS	ABCB1 inh	ABCG2 inh	MEKK3 PB1 HTS	MEKK2wt confirm	MEKK2mut-MEK5	MEKK3 confirm
CCN(CCCNC(=O)CNC(=O)c1nn(-c2ccc(OC)cc2)c(=O)c2ccccc12)c1cccc(C)c1	102	6	/	/	103	/	/	/
Cc1ccc(Cc2c(C)nc3nc(SCC(=O)NCCCN4CCCCC4)nn3c2C)cc1	111	0	/	/	96	/	/	/
Clc1cccc(-c2sc(Nc3ccccc3)n[n+]2-c2ccccc2)c1Cl	135*	13	/	/	104	135	15	103
CCn1cc(C(=O)O)c(=O)c2cc(F)c(N3CCNCC3)cc21	97	-4	2	7	74*[inhibitor]	95	-5	103
CC(=O)N1CCc2cc(S(=O)(=O)CCC(=O)Nc3cc(C)cc(C)c3)ccc21	97	-3	/	/	96	/	/	/
Cc1ccc(C#N)c(SCc2ccccc2F)n1	59	-14	/	/	49*[inhibitor]	104	0	102
COc1ccccc1-n1c(SCC(=O)Nc2ccc(NC(C)=O)cc2)nc2c([nH]c3ccccc32)c1=O	101	4	/	/	100	/	/	/
Cc1ccc(CNC(=O)c2ccc3nc4[nH]c5ccccc5c4nc3c2)cc1	97	-1	0	0	72*[inhibitor]	91	-3	97
COc1cc(O)c(C(CCN2CCCCC2)c2cc(OC)c(OC)c(OC)c2)c(OC)c1 (configuration not stated)	90	3	/	/	94	/	/	/
CCOC(=O)N1CCN(S(=O)(=O)c2ccc(C(=O)N(CCCN(C)C)c3nc4ccc(CC)cc4s3)cc2)CC1	133	19	/	/	102	/	/	/
